Rows were chosen to be rich in hits. Some 6.8% of all compounds tested hit in one or more screens of this group.
M1 antag: antagonists of rat M1 muscarinic receptor; CHO-M1 cells, Fluo-4 calcium, ACh EC80 antagonist mode; active compounds read low; B-score at 10 µM; hit rate 3.4% among 64,000; AID 628, 2007;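 active means calcium fluorescence response, raw or row-and-column corrected B-score, differing from the plate sample mean either way at a set confidence level, mostly lower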
HER2 expr 66K: inhibitors of Her2 protein expression, primary screen, SKBR-3 cells, AlphaScreen, 66K library; Receptor tyrosine-protein kinase erbB-2 (Homo sapiens), P04626; hit rate 0.69% among 65,000; HER2 level % of control, % at 10 µM; SKBR-3 HER2 protein level, 18-24 h; active compounds read low;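 active means HER2 level under 5% of the carrier-only control; inconclusive means no clear call, values can overlap the other calls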;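 further: lower value means stronger loss of Her2 protein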
Cdc25B inh: inhibitors of Cdc25B phosphatase catalytic domain, primary screen, biochemical, OMFP fluorescence. hit rate 0.1% among 65,000. M-phase inducer phosphatase 2 (Homo sapiens), P30305. recombinant Cdc25B, OMFP fluorescence Ex485/Em525. AID 368, 2006. inhibition, %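 (compounds tested at 10 µM final in the well)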; in the data active means inhibition above about 50%
M1 agonist: M1 muscarinic receptor agonists, primary screen, CHO-M1 cells, Fluo-4 calcium, agonist mode | Fluo-4 calcium fluorescence; active compounds read high | B-score at 10 µM | hit rate 3% among 64,000 | AID 626, 2007;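 active means fluorescence rise, raw or as B-score row- and column-corrected plate score, outside the 99.7% band of its plate's samples, either direction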
DUSP1 inh: MKP-1 phosphatase inhibitors, primary screen, biochemical, in vitro; recombinant MKP-1, OMFP hydrolysis fluorescence; AID 374, 2006; hit rate 0.15% among 65,000; inhibition, %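 (compounds tested at a single concentration somewhere between 10 and 100 µM)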;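 active means inhibition above about 50%, limit read from the data; inconclusive means inhibition over screen mean plus 3 SD, below that limit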
Target sequence (P28562 whole entry, looked up): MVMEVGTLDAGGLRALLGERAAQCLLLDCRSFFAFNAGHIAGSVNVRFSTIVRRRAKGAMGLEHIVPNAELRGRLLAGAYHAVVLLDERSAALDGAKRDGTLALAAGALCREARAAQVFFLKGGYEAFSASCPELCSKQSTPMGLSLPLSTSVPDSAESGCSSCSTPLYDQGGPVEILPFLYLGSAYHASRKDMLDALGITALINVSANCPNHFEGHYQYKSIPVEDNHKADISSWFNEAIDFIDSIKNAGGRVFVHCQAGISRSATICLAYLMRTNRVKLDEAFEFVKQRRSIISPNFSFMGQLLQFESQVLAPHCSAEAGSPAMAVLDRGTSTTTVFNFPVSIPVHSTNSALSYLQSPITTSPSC
HEK293 NFkB inh: inhibitors of PMA/ionomycin-induced NF-kB reporter, primary screen, antigen receptor NF-kB inhibitor project, cell-based, HEK-293 luciferase reporter, luminescence; inhibition, % at 3 µM; HEK-293 NF-kB luciferase reporter; AID 465, 2006; hit rate 0.21% among 62,000;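 active means inhibition above the mean of all tested compounds plus 3 SD, cut at about 40% in these data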
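System: NF-kB luciferase reporter HEK-293 cells | Replication: Single test | Control set: DMSO vs reference inhibitor | Evaluation: % inhibition | Schedule: 1 h pretreatment, 16 h stimulation, 37 °C | Probe or stimulus: PMA with ionomycin | Compound dosing: One dose, 3 µM | Detection: Luciferase luminescence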
M1 antag confirm: rat M1 muscarinic receptor antagonists, confirmation, CHO cells, Fluo-4 calcium, duplicate; calcium response (max-min fluorescence) at 10 µM; hit rate 43% among 1,700; shares compounds with M1 antag; ACh EC80 antagonism; active compounds read low; AID 677, 2007;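 active means calcium response below the same-plate mean of wells given acetylcholine alone at its 80%-effect dose, minus 3 SD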
mGluR4 antag: human mGluR4 response to M1 antagonist hits, M1 allosteric modulator project, cell-based, antagonist mode, secondary assay 1; shares compounds with M1 antag; CHO-mGluR4 calcium flux, Fluo-4 fluorescence, glutamate EC80; active compounds read low; fluorescence response (max-min) at 10 µM; hit rate 0.9% among 1,700;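 active means fluorescence response below the plate's average for near-maximal glutamate wells, less 3 SD of those wells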;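 further: raw unnormalized fluorescence span taken in the window right after glutamate addition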
Numbers stand for hits.

Results for CC(=O)c1c(C)[nH]c(C(=O)Nc2cc(C)ccc2C)c1C ?
M1 antag: inactive; HER2 expr 66K: inactive; Cdc25B inh: inactive; M1 agonist: inactive; DUSP1 inh: inactive; HEK293 NFkB inh: inactive

Results for Fc1cccc(-c2cc3nc4c(c(N5CCOCC5)n3n2)CCCC4)c1 ?
M1 antag: inactive; HER2 expr 66K: inactive; Cdc25B inh: inactive; M1 agonist: inactive; DUSP1 inh: inactive; HEK293 NFkB inh: inactive

How did Cc1ccccc1OCCCCCn1ccnc1 do in these assays?
M1 antag: inactive; HER2 expr 66K: inactive; Cdc25B inh: inactive; M1 agonist: inactive; DUSP1 inh: inactive; HEK293 NFkB inh: inactive

Results for O=C(c1cccs1)c1cn(CC(=O)N2CCc3ccccc3C2)c2ccccc12 ?
M1 antag: -7.2; HER2 expr 66K: inactive; Cdc25B inh: inactive; M1 agonist: inactive; DUSP1 inh: inactive; HEK293 NFkB inh: inactive; M1 antag confirm: inactive; mGluR4 antag: inactive

How did CCOC(=O)c1sc(NC(=O)c2cc3c(C)nn(-c4ccccc4)c3s2)nc1C do in these assays?
M1 antag: inactive; HER2 expr 66K: inactive; Cdc25B inh: inactive; M1 agonist: inactive; DUSP1 inh: inactive; HEK293 NFkB inh: inactive

How did Oc1c(C(c2ccco2)N2CCN(C(c3ccccc3)c3ccccc3)CC2)sc2ncnn12 (configuration not stated) do in these assays?
M1 antag: -3.4; HER2 expr 66K: inactive; Cdc25B inh: inactive; M1 agonist: inactive; DUSP1 inh: inactive; HEK293 NFkB inh: inactive; M1 antag confirm: 512; mGluR4 antag: inactive

What do the screens show for `COc1ccc(-c2nc3n(n2)C(c2ccccc2Cl)C(C(N)=O)=C(C)N3)cc1` (configuration not stated)?
M1 antag: -3; HER2 expr 66K: inactive; Cdc25B inh: inactive; M1 agonist: inactive; DUSP1 inh: inactive; HEK293 NFkB inh: inactive; M1 antag confirm: inactive; mGluR4 antag: inactive

What do the screens show for `Cc1ccc(S(=O)(=O)N2CCN(C(=O)CN3CCOCC3)C2)cc1`?
M1 antag: inactive; HER2 expr 66K: inactive; Cdc25B inh: inactive; M1 agonist: inactive; DUSP1 inh: inactive; HEK293 NFkB inh: inactive

What do the screens show for `O=C1CC(O)(C(F)F)Oc2ccc3ccccc3c21` (configuration not stated)?
M1 antag: -2.6; HER2 expr 66K: inactive; Cdc25B inh: inactive; M1 agonist: inactive; DUSP1 inh: inactive; HEK293 NFkB inh: inactive; M1 antag confirm: inactive; mGluR4 antag: inactive

How did O=C(NCCN1CCCCCC1)C1CCN(S(=O)(=O)N2CCOCC2)CC1 do in these assays?
M1 antag: -5.2; HER2 expr 66K: inactive; Cdc25B inh: inactive; M1 agonist: inactive; DUSP1 inh: inactive; HEK293 NFkB inh: inactive; M1 antag confirm: inactive; mGluR4 antag: inactive

How did COC(=O)C1=C(C)N=C2SCCC(=O)N2C1/C=C/c1ccccc1 (configuration not stated) do in these assays?
M1 antag: -4.5; HER2 expr 66K: inactive; Cdc25B inh: inactive; M1 agonist: inactive; DUSP1 inh: inactive; HEK293 NFkB inh: inactive; M1 antag confirm: 253; mGluR4 antag: inactive

Results for CCOC(=O)N1CCN(C(=O)c2cc3cc(Br)ccc3oc2=O)CC1 ?
M1 antag: inactive; HER2 expr 66K: inactive; Cdc25B inh: inactive; M1 agonist: inactive; DUSP1 inh: inactive; HEK293 NFkB inh: inactive

How did O=C(CCC1CCCCC1)NCc1ccncc1 do in these assays?
M1 antag: inactive; HER2 expr 66K: inactive; Cdc25B inh: inactive; M1 agonist: inactive; DUSP1 inh: inactive; HEK293 NFkB inh: inactive

How did N=c1c2c3c(sc2nc2n1CCC2)CCCC3 do in these assays?
M1 antag: -1.9; HER2 expr 66K: inactive; Cdc25B inh: inactive; M1 agonist: inactive; DUSP1 inh: inactive; HEK293 NFkB inh: inactive; M1 antag confirm: inactive; mGluR4 antag: inactive
